Assay type in all cases: functional
The test system of one assay is Escherichia coli. The assay can be described thus: Antimicrobial activity against Escherichia coli assessed as reduction in bacterial growth incubated for 48 hrs by microbroth dilution method. The essentials: (§1)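 Panel assay run per a previously reported protocol. Amphotericin B, micafungin, hygromycin B and kanamycin served as control agents across the organism panel.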
For orientation: Broth dilution looks for growth in wells or tubes with falling amounts of substance.

The test system of the next assay is Candida albicans. As to the kind of experiment: Antimicrobial activity against Candida albicans IFM62680 assessed as reduction in […] growth incubated for 48 hrs by microbroth dilution method. Particulars: IFM62680, 48 h.
For another assay, the system named is Staphylococcus aureus. As to the kind of experiment: Antimicrobial activity against Staphylococcus aureus assessed as reduction in bacterial growth incubated for 48 hrs by microbroth dilution method. The essentials: as §1
The test system of a further assay is Aspergillus niger. The assay can be described thus: Antimicrobial activity against Aspergillus niger IFM62678 assessed as reduction in […] growth incubated for 48 hrs by microbroth dilution method. The settings on record: IFM62678, 48 h. The method in brief:
as §1

Another assay has as its system Bacillus subtilis. As to the kind of experiment: Antimicrobial activity against Bacillus subtilis assessed as reduction in bacterial growth incubated for 48 hrs by microbroth dilution method. The essentials:
as §1

Assay [1] deals with Trichophyton mentagrophytes. As to the kind of experiment: Antimicrobial activity against Trichophyton mentagrophytes IFM62679 assessed as reduction in […] growth incubated for 48 hrs by microbroth dilution method. The settings on record: IFM62679, 48 h. The method in brief:
as §1

A further assay has as its system Micrococcus luteus. The assay can be described thus: Antimicrobial activity against Micrococcus luteus assessed as reduction in bacterial growth incubated for 48 hrs by microbroth dilution method. The method in brief: as §1

≈ marks a conversion by molar mass, not a printed value. Numbered stars: 1 amine (or outer) side, 2 acyl side, 3 side chain; on linkers, the order of the positions; unused ones are H or OH. Bridge positions count the residues as written; N and C are the ends. Square brackets hold non-standard residues; d marks the D form. Peptide text beside a SMILES is read from it. * marks the point of attachment. hTyr(3S-OH,4S-OH,3'-OSO3H) = N[C@H](C(=O)O)[C@H](O)[C@@H](O)c1ccc(O)c(OS(=O)(=O)O)c1; Orn(4R-OH,5R-OH) = O=C([C@H](C[C@@H](O)[C@@H](O)N[*:3])N[*:1])[*:2]; Pro(3S-OH,4S-Me) = C[C@H]1CN[C@H](C(=O)O)[C@H]1O; X1 = CCCCCOc1ccc(-c2cc(-c3ccc(C(=O)*)cc3)no2)cc1; Gln(3R-OH) = NC(=O)C[C@@H](O)[C@H](N)C(=O)O; Hyp = O=C(O)[C@@H]1C[C@@H](O)CN1 Bounds are passed on as bounds.

One may read the MIC as the smallest concentration in the dilution series that meets the test's criterion for growth inhibition. The IC50 is the point on the concentration scale where inhibition reaches its midpoint. Turning to `CN[C@H]1C[C@@H](N)[C@H](O)[C@@H](O[C@@H]2O[C@H](CO)[C@H](O)[C@H]3O[C@@]4(O[C@H]23)O[C@H]([C@H](N)CO)[C@H](O)[C@H](O)[C@H]4O)[C@@H]1O`, the MIC with Escherichia coli is 2 µg/mL (≈ 3.79 µM); with Staphylococcus aureus it was 0.5 µg/mL (≈ 0.948 µM); in the assay with Bacillus subtilis, 2 µg/mL (≈ 3.79 µM); in the assay on Micrococcus luteus, 1 µg/mL (≈ 1.9 µM). For the same compound, the values for the IC50 (in the assay with Candida albicans; with Aspergillus niger; in assay [1]) were 3.9 µg/mL (≈ 7.39 µM), 1 µg/mL (≈ 1.9 µM) and 1 µg/mL (≈ 1.9 µM), respectively.
As to `CCCCCOc1ccc(-c2cc(-c3ccc(C(=O)N[C@H]4C[C@@H](O)[C@@H](O)NC(=O)[C@@H]5[C@@H](O)[C@@H](C)CN5C(=O)[C@H]([C@H](O)CC(N)=O)NC(=O)[C@H]([C@H](O)[C@@H](O)c5ccc(O)c(OS(=O)(=O)O)c5)NC(=O)[C@@H]5C[C@@H](O)CN5C(=O)[C@H]([C@@H](C)O)NC4=O)cc3)no2)cc1` [MICAFUNGIN] (X1-[Orn(4R-OH,5R-OH)]T[Hyp][hTyr(3S-OH,4S-OH,3'-OSO3H)][Gln(3R-OH)][Pro(3S-OH,4S-Me)]; lactam 1-C), the minimum inhibitory concentration (MIC) in the assay on Escherichia coli is greater than 62.5 µg/mL; with Staphylococcus aureus it was 0.5 µg/mL (≈ 0.394 µM); in the assay on Bacillus subtilis it was 0.5 µg/mL (≈ 0.394 µM); with Micrococcus luteus it was 7.8 µg/mL (≈ 6.14 µM). Also, the IC50 (in the assay with Candida albicans; in the assay with Aspergillus niger; in assay [1]) was less than 0.1 µg/mL throughout.
Take `NC[C@H]1O[C@H](O[C@H]2[C@H](O)[C@@H](O[C@H]3O[C@H](CO)[C@@H](O)[C@H](N)[C@H]3O)[C@H](N)C[C@@H]2N)[C@H](O)[C@@H](O)[C@@H]1O` [KANAMYCIN]: the MIC was less than 0.1 µg/mL in the assay with Escherichia coli, less than 0.1 µg/mL in the assay with Staphylococcus aureus, less than 0.1 µg/mL in the assay with Bacillus subtilis and 1 µg/mL (≈ 2.06 µM) with Micrococcus luteus. Also, the IC50 with Candida albicans was greater than 62.5 µg/mL; with Aspergillus niger, 31.3 µg/mL (≈ 64.6 µM); in assay [1], 7.8 µg/mL (≈ 16.1 µM).
Regarding `C[C@@H]1[C@H](O)[C@@H](C)/C=C/C=C/C=C/C=C/C=C/C=C/C=C/[C@H](O[C@@H]2O[C@H](C)[C@@H](O)[C@H](N)[C@@H]2O)C[C@@H]2O[C@](O)(C[C@@H](O)C[C@@H](O)[C@H](O)CC[C@@H](O)C[C@@H](O)CC(=O)O[C@H]1C)C[C@H](O)[C@H]2C(=O)O` [AMPHOTERICIN B], the minimum inhibitory concentration (MIC) in the assay with Escherichia coli, with Staphylococcus aureus, in the assay on Bacillus subtilis and in the assay with Micrococcus luteus was greater than 31.2 µg/mL in each case. Also, the results for the IC50 (in the assay on Candida albicans; with Aspergillus niger; in assay [1]) were 1 µg/mL (≈ 1.08 µM), 1.8 µg/mL (≈ 1.95 µM) and 3.9 µg/mL (≈ 4.22 µM), respectively.
For `CC(C)=CC[C@@H]1C[C@@]2(CC=C(C)C)C(=O)C3(CC=C(C)C)C[C@]1(C)[C@]2(O)/C(=C(/O)c1ccccc1)C3=O`, the MIC in the assay on Escherichia coli was 8 µg/mL (≈ 15.9 µM); in the assay on Staphylococcus aureus, 16 µg/mL (≈ 31.8 µM); in the assay with Bacillus subtilis, 16 µg/mL (≈ 31.8 µM); in the assay with Micrococcus luteus it was 32 µg/mL (≈ 63.7 µM). Further, the IC50 in the assay with Candida albicans was found to be 32 µg/mL (≈ 63.7 µM); in the assay on Aspergillus niger, 16 µg/mL (≈ 31.8 µM); in assay [1], 8 µg/mL (≈ 15.9 µM).
As for `CC(C)=CC[C@]12C[C@H]3C[C@@H](C(C)(C)OO)OO[C@]3(C)C[C@](CC=C(C)C)(C1=O)C(O)=C(C(=O)c1ccccc1)C2=O`, the IC50 with Candida albicans turned out to be 8 µg/mL (≈ 14.1 µM).

The record behind these values is ChEMBL document CHEMBL3421626, “Prenylated benzophenones from Triadenum japonicum” (2015).
